Measured values: PubChem BioAssay AID463079 (The Scripps Research Institute Molecular Screening Center, 2010)
Screen size: about 330,000 compounds; about 2,000 (0.61%) were called active.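 How the source made its calls: active means inhibition above that plate's mean sample inhibition plus 3 SD (cut at about 26% in these data); inactive means the rest.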 Only a selection was taken, and actives are over-represented in it overall.

Assay: ATP-evoked calcium signal inhibitors, parental CHO, primary screen, counter-screen for OX1R antagonist project, cell-based, fluorescence, Fluo-8 calcium dye (AID 463079);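 further: 0% = ATP-challenged DMSO wells and 100% = DMSO wells without ATP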
Conditions: parental CHO-K1, ATP-induced calcium, Fluo-8 fluorescence; at 5.6 µM; stronger effect = higher value
How it was run: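 Assay system: parental CHO cells; Read-out basis: percent inhibition of ATP-evoked calcium rise, normalized to controls; Benchmarks: ATP and no-ATP DMSO wells; Compound dosing: single nominal dose of 5.6 µM per compound; Signal: Fluo-8 calcium dye fluorescence; Also added: ATP as calcium-mobilizing challenge; Repeats: singlicate.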

Structure (SMILES)	inhibition
COc1ccc(S(=O)(=O)Nc2cccnc2)c(Cl)c1Cl	-1.47% (inactive)
COc1cccc(OCc2nnc3n2N=C(c2ccccc2)C(CC(=O)O)S3)c1 (stereo not given)	-2.16% (inactive)
Cc1nc2ccc(NC(=S)N3CCC(C)CC3)cc2nc1C	-10.7% (inactive)
CCOc1ccc(C(=O)Nc2cccc(-c3ccc4nncn4n3)c2)cc1	-7.65% (inactive)
NS(=O)(=O)c1ccc(CCNC(=O)c2ccc(Cl)cc2[N+](=O)[O-])cc1	-1.67% (inactive)
COc1ccc(-c2cnc(SCCNC(=O)c3ccc4c(c3)OCO4)[nH]2)cc1	-9.72% (inactive)
CN1CCc2nc(SC(C(=O)O)c3ccccc3)c(C#N)c(-c3cccs3)c2C1 (stereo not given)	-2.58% (inactive)
O=C(O)CN(Cc1ccco1)S(=O)(=O)c1ccccc1	-6.05% (inactive)
Cc1nn(C(C)C(=O)N2CCOCC2)c(=O)c2nn(-c3ccccc3)c(C)c12 (stereo not given)	-7.21% (inactive)
COc1cc(OC)cc(C(=O)NCC(=O)OCC(=O)NC(C)CCc2ccccc2)c1 (stereo not given)	-9.76% (inactive)
COc1ccc(/C=C/C(=O)Nc2c(C)nn(C)c2C)cc1COc1ccc(Br)cc1	13.3% (inactive)
O=C(N/C(=C\c1ccc(F)cc1)C(=O)N1CCCCCC1)c1ccccc1	-14% (inactive)
CCCCn1c(SCC(=O)N2CCCC2=O)nc2cc(S(N)(=O)=O)ccc21	-0.51% (inactive)
COc1ccc(N2CCC(CNC(=S)Nc3c(C)cccc3C)C2)cc1 (stereo not given)	-5.49% (inactive)
Cc1ccc(-c2cccc([C@H]3[C@@H]4C=CC[C@@H](C)[C@@H]4C(=O)N3Cc3ccccc3)c2)cc1	-46.9% (inactive)
NNC(=O)C1CC(O)CN1S(=O)(=O)c1ccc(Cl)cc1 (stereo not given)	-12.3% (inactive)
Cc1nn(C)cc1/C=C1\CCC/C(=C\c2cn(C)nc2C)C1=O	1.91% (inactive)
CC(NC(=O)C1CCCN(S(=O)(=O)c2ccc(-n3cnnn3)cc2)C1)c1ccc(F)cc1 (stereo not given)	-12.5% (inactive)
O=C1OCCN1C(=O)[C@H]1[C@H](c2ccccc2)C(c2ccc(F)cc2)=NN1c1ccccc1	-16.7% (inactive)
CCOC(=O)c1ccc(NC(=O)CSc2nnc(COc3ccccc3OC)n2C)cc1	-24.5% (inactive)
COCC(=O)Nc1cc(C(=O)OC)cc(C(=O)OC)c1	-1.27% (inactive)
CC(=O)N1CCCc2cc(S(=O)(=O)N3CCCC(C(=O)N4CCN(c5cccc(Cl)c5)CC4)C3)ccc21 (stereo not given)	66.2% (active)
COc1cc(C(=O)N2C(=O)c3cccc(N)c3C2=O)cc(OC)c1OC	-9.7% (inactive)

Structure (SMILES)	inhibition
CCCCCCCCCCOC(=O)Cn1c(COc2cccc(OC)c2)[n+](C)c2ccccc21	43.2% (active)
Cc1cccc(-n2c(Cc3cc(=O)[nH]c(=O)[nH]3)nnc2SCC(=O)Nc2cccc(C(F)(F)F)c2)c1	-7.28% (inactive)
CSc1ccccc1C(=O)Nc1cccc(C(C)=O)c1	-10% (inactive)
CN(C)c1ccc(/C=C2\NC(=S)N(Cc3ccccc3)C2=O)cc1	70.7% (active)
O=C(CC(O)(C(F)(F)F)C(F)(F)F)Nc1ccc(Cl)c(Cl)c1	72.5% (active)
CCCc1ccc(C(=O)COC(=O)CN2C(=O)NC3(CCCCC3C)C2=O)cc1 (stereo not given)	-23.9% (inactive)
CN1CCC(=NNC(=O)CN(c2cccc(Cl)c2)S(C)(=O)=O)CC1	-9.11% (inactive)
CCOC(=O)N1CCN(C(=O)C2CCN(c3ncnc4c3sc3cccc(F)c34)CC2)CC1	37.1% (active)
COc1cc(CC(=O)NCc2cccs2)cc(OC)c1OC	-12.1% (inactive)
CCOc1ccc(/C=N/NC(N)=S)cc1	-2.97% (inactive)
Cc1ccc(-c2nc(COC(=O)c3c(C)noc3C)cs2)cc1	44.1% (active)
C=CCOc1cccc(C2C(C(=O)c3ccc(C)o3)=C(O)C(=O)N2CCCn2ccnc2)c1 (stereo not given)	4.82% (inactive)
CC1CCN(C(NC(=O)c2ccco2)C(=O)c2ccccc2)CC1 (stereo not given)	-6.97% (inactive)
Cc1cc(C(=O)NC2CC(C)(C)Cc3c2cnn3-c2ccccc2)n[nH]1 (stereo not given)	-10.2% (inactive)
Cc1nc(CNS(=O)(=O)c2ccc(Oc3ccccc3)cc2)cs1	44.4% (active)
CC(C)CNC(=O)c1cc(-c2ccc(Br)cc2)on1	-10.3% (inactive)
Cc1cc(OCC(=O)NC2CCN(C)CC2)ccc1[N+](=O)[O-]	-4.54% (inactive)
N#Cc1ccc(Oc2ccc(C(F)(F)F)cc2NC(=O)c2ccc(F)cc2)cc1	-13.8% (inactive)
OC(CNCCc1ccc(Cl)cc1Cl)COc1ccccc1 (stereo not given)	-7.3% (inactive)
Cc1cc(Br)ccc1NC(=O)c1cnc(N2CCN(c3ccccn3)CC2)c2ccccc12	-29.1% (inactive)
O=S(=O)(c1cccc(Cn2nnc(-c3ccc(F)cc3)n2)c1)N1CCOCC1	41.7% (active)
CC(=O)c1c(C)[nH]c(C(=O)COC(=O)c2cccc(S(=O)(=O)N(C)c3ccccc3)c2)c1C	74.8% (active)
